Measured values published in publication PMC4245169 (ACS Chemical Biology, 2014).

Experiments:
[1] = test system: E. coli whole cell extract (prokaryotic ribosomal preparation); experiment: Cell free translation inhibition, E. coli S30 extract, luciferase reporter; assay type: biochemical; conditions: read-out: E. coli IC50, average of three independent experiments
Summary of the method: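 Test compound at varying concentrations preincubated 20 min at room temperature with E. coli S30 extract plus all amino acids. Luciferase control template then added and translation run 60 min at 37 °C, stopped on ice 5 min. Luminescence read right after luciferin addition. Triplicates normalised to vehicle control; macrolide positive controls. IC50 by logit regression, averaged over three independent experiments.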

[2] = test system: rabbit reticulocyte whole cell lysate (eukaryotic ribosomal preparation); experiment: Cell free translation inhibition, rabbit reticulocyte lysate; assay type: biochemical
Summary of the method: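 Nuclease-treated rabbit reticulocyte lysate was preincubated with test compound at varying concentrations and all amino acids for 20 min at room temperature. Luciferase control template was then added, and translation ran at 30 °C for 90 min before stopping on ice for 5 min. Luminescence was read after luciferin addition. Samples were run in triplicate and normalized to vehicle control. IC50 was fit by logit regression and averaged over three independent experiments.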

E. coli 23S rRNA [3] = experiment: CMCT chemical footprinting of 23S rRNA in intact 70S ribosomes; assay type: binding; conditions: primer 2180; peptolides and 7b 150 μM, clarithromycin 50 μM
E. coli 23S rRNA [4] = conditions: cited from earlier work

| IC50 [1] | IC50 ([2]; read-out: rabbit retic. IC50, cell free translation, luciferase reporter, average of three independent experiments) | Structure (SMILES) | inhibition of eukaryotic translation (in words) ([2]; RRL, controls at 250 μM) | protection of U1963 from CMCT modification (E. coli 23S rRNA [3]) | protection of A752 (E. coli 23S rRNA [4]) |
| --- | --- | --- | --- | --- | --- |
| 320 ± 120 nM | > 250000 nM | CC[C@H]1OC(=O)[C@H](C)[C@@H](O[C@H]2C[C@@](C)(OC)[C@@H](O)[C@H](C)O2)[C@H](C)[C@@H](O[C@@H]2O[C@H](C)C[C@H](N(C)C)[C@H]2O)[C@](C)(OC)C[C@@H](C)C(=O)[C@H](C)[C@@H](O)[C@]1(C)O [clarithromycin 1, clarithromycin] | inactive | available to CMCT modification |  |
|  |  | CC[C@H]1OC(=O)[C@H](C)C(=O)[C@H](C)[C@@H](O[C@@H]2O[C@H](C)C[C@H](N(C)C)[C@H]2O)[C@](C)(OC)C[C@@H](C)C(=O)[C@H](C)[C@H]2N(CCCCn3cnc(-c4cccnc4)c3)C(=O)O[C@]12C [TEL, telithromycin] |  |  | protected |
